Measured values: ChEMBL document CHEMBL3227978, “Azetidine derivatives of tricyclic antidepressant agents” (J Med Chem, 1979)
The source made the active and inactive calls. No cut-off for these calls is given here.

How the values were obtained:
Mus musculus [1] = assay: Antidepressant activity in ICEM:CET (SPF Caw) mouse assessed as antagonism of reserpine-induced blepharospasm at 25 mg/kg, po administered via gavage 30 mins before reserpine challenge measured 1 hr after reserpine treatment; assay type: functional, organism-based; set-up: dose 25 mg/kg
Outline: (§1)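 Male mice, 18-22 g, groups of ten, housed the evening before with a 9-h fast and water until 2 h before testing. Gavage dosing at 25 mg/kg in 0.5% Methocel, 30 min before reserpine 2.5 mg/kg ip in 0.5% acetic acid. Read blind: blepharospasm scored (Rubin scale) at 1 h, rectal thermocouple temperature at 4 h.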

Mus musculus [2] = assay: Antidepressant activity in ICEM:CET (SPF Caw) mouse assessed as antagonism of reserpine-induced hypothermia at 25 mg/kg, po administered via gavage 30 mins before reserpine challenge measured 4 hrs after reserpine treatment; assay type: functional, organism-based; set-up: dose 25 mg/kg; outline: as §1
Mus musculus [3] = assay: Antidepressant activity in po dosed ICEM:CET (SPF Caw) mouse assessed as antagonism of reserpine-induced blepharospasm administered via gavage 30 mins before reserpine challenge measured 1 hr after reserpine treatment; assay type: functional
Outline: (§2)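 Groups of ten male mice (18-22 g), fasted 9 h with water until 2 h pre-test. Oral gavage in 0.5% Methocel at doses below the 25 mg/kg screen, 30 min before reserpine 2.5 mg/kg ip. Blepharospasm scored blind at 1 h, rectal temperature at 4 h. ED50 estimated by eye-fit linear plots on semilogarithmic paper.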

Mus musculus [4] = assay: Antidepressant activity in po dosed ICEM:CET (SPF Caw) mouse assessed as antagonism of reserpine-induced hypothermia administered via gavage 30 mins before reserpine challenge measured 4 hrs after reserpine treatment; assay type: functional; outline: as §2
Mus musculus [5] = assay: Anticonvulsant activity in po dosed ICEM:CET (SPF Caw) mouse assessed as antagonism of pentylenetetrazole-induced flexor-extensor tonic convulsions administered via gavage 30 mins before pentylenetetrazole challenge; assay type: functional
Outline: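 Male mice, 18-22 g, dosed orally by gavage in 0.5% Methocel (0.1 mL/10 g), starting at a 50 mg/kg screening dose, then graded doses. Pentylenetetrazole 130 mg/kg ip given 30 min later. Ten mice per dose and for controls. Dose preventing flexor-extensor tonic convulsions in 50% of animals read from dose-response curves (ED50).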

Mus musculus [6] = assay: (§3) Orientative acute toxicity in po dosed ICEM:CET (SPF Caw) mouse administered via gavage measured for 60 mins after drug dosing by Irwin's test; assay type: organism-based; details: in vivo, 1 h
Outline: (§4)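 Male ICEM:CET (SPF Caw) mice, 18-22 g. Oral gavage, suspended or dissolved in 0.5% Methocel at 0.1 mL/10 g body weight. Doses of at least 25, 50, 100, 200, 400 and 800 mg/kg, four animals per dose. Animals were observed closely for 60 min after dosing during Irwin's symptomatologic test, and an approximate LD50 was estimated.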

[7] = as §3; assay type: organism-based; details: ICEM:CET (SPF Caw), in vivo; outline: as §4
[8] = Mus musculus, ICEM:CET(SPF Caw), po, read-out: ED50

Row | Structure (SMILES) | Activity (Mus musculus [1]) | Activity (Mus musculus [2]) | other results
1 | CC(C)(C)N1CC(N2c3ccccc3COc3ccccc32)C1 | inactive | inactive | 
2 | CC(C)(C)N1CC(N2c3ccccc3CCc3ccccc32)C1 | inactive | inactive | 
3 | c1ccc2c(c1)Sc1ccccc1N2C1CNC1 | inactive | inactive | 
4 | c1ccc2c(c1)CCc1ccccc1N2C1CNC1 | inactive | inactive | 
5 | CC(C)N1CC(N2c3ccccc3COc3ccccc32)C1 | inactive | inactive | 
6 | CC(C)(C)N1CC(N2c3ccccc3Sc3ccc(Cl)cc32)C1 | inactive | inactive | 
7 | CC(C)(C)N1CC(N2c3ccccc3Sc3ccc(C(F)(F)F)cc32)C1 | inactive | inactive | 
8 | c1ccc2c(c1)COc1ccccc1N2C1CNC1 | inactive | inactive | 
9 | c1ccc2c(c1)COc1ccccc1N2CC1CNC1 | inactive | inactive | 
10 | CC(C)N1CC(N2c3ccccc3CCc3ccccc32)C1 | inactive | inactive | 
11 | c1ccc2c(c1)CCc1ccccc1N2CC1CNC1 | inactive | inactive | 
12 | CNC1CN(C2c3ccccc3COc3ccccc32)C1.O=C(O)/C=C/C(=O)O (single isomer, unassigned; (-)) |  |  | ED50 (Mus musculus [3]): 1.3 mg/kg; ED50 (Mus musculus [4]): 14.1 mg/kg; ED50 (Mus musculus [5]): >50 mg/kg; LD50 (Mus musculus [6]): 100 mg/kg
13 | CC(C)(C)N1CC(N2c3ccccc3CCc3ccc(Cl)cc32)C1 | inactive | inactive | 
14 | CC(C)(C)N1CC(N2c3ccccc3Sc3ccccc32)C1 | inactive | inactive | 
15 | CC(C)N1CC(CN2c3ccccc3COc3ccccc32)C1 | inactive | inactive | 
16 | CC(C)N1CC(CN2c3ccccc3CCc3ccccc32)C1 | inactive | inactive | 
17 | CN1CC(N2c3ccccc3CCc3ccccc32)C1 | inactive | inactive | 
18 | CC(C)(C)N1CC(N2c3ccccc3C=Cc3ccccc32)C1 | inactive | inactive | 
19 | NCC1CN(C2c3ccccc3CCc3ccccc32)C1 |  |  | ED50 (Mus musculus [3]; [8]): > 25 mg/kg; ED50 (Mus musculus [4]; [8]): > 25 mg/kg; ED50 (Mus musculus [5]; [8]): > 50 mg/kg; LD50 at 1 h [7]: 400 mg/kg
20 | COc1ccc2c(c1)C(N1CC(N(C)C)C1)c1ccccc1CO2 (centres undefined) |  |  | ED50 (Mus musculus [3]; [8]): > 25 mg/kg; ED50 (Mus musculus [4]; [8]): > 25 mg/kg; ED50 (Mus musculus [5]; [8]): > 50 mg/kg; LD50 at 1 h [7]: 400 mg/kg
21 | CC(C)NC1CN(C2c3ccccc3COc3ccccc32)C1 (centres undefined) |  |  | ED50 (Mus musculus [3]; [8]): 3.9 mg/kg; ED50 (Mus musculus [4]; [8]): 24.5 mg/kg; ED50 (Mus musculus [5]; [8]): 27 mg/kg; LD50 at 1 h [7]: 200 mg/kg
22 | CN(C)C1CN(C2c3ccccc3CSc3ccccc32)C1 (centres undefined) |  |  | ED50 (Mus musculus [3]; [8]): > 25 mg/kg; ED50 (Mus musculus [4]; [8]): > 25 mg/kg; ED50 (Mus musculus [5]; [8]): 19 mg/kg; LD50 at 1 h [7]: 400 mg/kg
